According to ChEMBL document CHEMBL1151774, “Synthesis and biological evaluation of new N-linked 5-triazolylmethyl oxazolidinones” (Eur J Med Chem, 2008):
In brackets after ≈: the same amount, converted by molar mass.

Columns and labels:
[1] = tested on: Staphylococcus aureus; assay: Antimicrobial activity against Staphylococcus aureus ATCC 29213 after 16 to 18 hrs by agar dilution method; assay type: functional
[2] = tested on: Staphylococcus aureus; assay: Antimicrobial activity against methicillin-susceptible Staphylococcus aureus after 16 to 18 hrs by agar dilution method; assay type: functional
[3] = tested on: Staphylococcus aureus; assay: Antimicrobial activity against methicillin-resistant Staphylococcus aureus after 16 to 18 hrs by agar dilution method; assay type: functional
[4] = tested on: Streptococcus pneumoniae; assay: Antimicrobial activity against sStreptococcus pneumoniae after 16 to 18 hrs by agar dilution method; assay type: functional
[5] = tested on: Enterococcus faecalis; assay: Antimicrobial activity against Enterococcus faecalis after 16 to 18 hrs by agar dilution method; assay type: functional
[6] = tested on: Staphylococcus aureus; assay: Antimicrobial activity against methicillin-resistant Staphylococcus aureus 05-2 infected in po dosed KunMing SPF mouse; assay type: functional
Method in brief: (§1)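 Mice given a lethal systemic infection by intraperitoneal injection of the MLD inoculum of MRSA 05-2. Compound dosed orally or by i.v. injection in 0.9% NaCl immediately and 4 h post-infection. ED50 (dose curing 50% of infected mice) calculated by the Bliss method on day 7 post-infection, with 95% confidence ranges.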

[7] = tested on: Staphylococcus aureus; assay: Antimicrobial activity against methicillin-resistant Staphylococcus aureus 05-2 infected in iv dosed KunMing SPF mouse; assay type: functional; method in brief: as §1
[8] = Cmax in Sprague-Dawley rat at 10 mg/kg, po; assay type: ADME, organism-based; parameters: dose 10 mg/kg, route oral; settings: in vivo
Method in brief: (§2)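 Single dose given orally (10 or 50 mg/kg) or intravenously (10 mg/kg). Serial 300 µL blood samples were taken from the retrobulbar vein. Plasma was quantified by LC-MS. Parameters came from mean plasma concentration by non-compartmental analysis. F is absolute oral bioavailability, assuming linear pharmacokinetics.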

[9] = Cmax in Sprague-Dawley rat at 50 mg/kg, po; assay type: ADME, organism-based; parameters: dose 50 mg/kg, route oral; settings: in vivo; method in brief: as §2
[10] = Tmax in Sprague-Dawley rat at 10 mg/kg, po; assay type: ADME, organism-based; parameters: dose 10 mg/kg, route oral; settings: in vivo; method in brief: as §2
[11] = Tmax in Sprague-Dawley rat at 50 mg/kg, po; assay type: ADME, organism-based; parameters: dose 50 mg/kg, route oral; settings: in vivo; method in brief: as §2
[12] = Elimination half life in Sprague-Dawley rat at 10 mg/kg, po; assay type: ADME, organism-based; parameters: dose 10 mg/kg, route oral; settings: in vivo, read-out: beta t1/2 (converted); method in brief: as §2
[13] = Elimination half life in Sprague-Dawley rat at 50 mg/kg, po; assay type: ADME, organism-based; parameters: dose 50 mg/kg, route oral; settings: in vivo, read-out: beta t1/2 (converted); method in brief: as §2
[14] = (§3) AUC (0 to infinity) in Sprague-Dawley rat at 10 mg/kg, po; assay type: ADME, organism-based, Plasma; parameters: time infinity, dose 10 mg/kg, route oral; settings: Sprague-Dawley, plasma; method in brief: as §2
[15] = (§4) AUC (0 to infinity) in Sprague-Dawley rat at 50 mg/kg, po; assay type: ADME, organism-based, Plasma; parameters: time infinity, dose 50 mg/kg, route oral; settings: Sprague-Dawley, plasma; method in brief: as §2
[16] = AUC (0 to infinity) in Sprague-Dawley rat at 10 mg/kg, iv; assay type: ADME, organism-based; parameters: time infinity, dose 10 mg/kg, route intravenous; settings: plasma; method in brief: as §2
[17] = Clearance in Sprague-Dawley rat at 10 mg/kg, po; assay type: ADME, organism-based; parameters: dose 10 mg/kg, route oral; settings: in vivo; method in brief: as §2
[18] = Clearance in Sprague-Dawley rat at 50 mg/kg, po; assay type: ADME, organism-based; parameters: dose 50 mg/kg, route oral; settings: in vivo; method in brief: as §2
[19] = Clearance in Sprague-Dawley rat at 10 mg/kg, iv; assay type: ADME, organism-based; parameters: dose 10 mg/kg, route intravenous; settings: in vivo; method in brief: as §2
[20] = Oral bioavailability in Sprague-Dawley rat at 10 mg/kg; assay type: ADME, organism-based; settings: in vivo; method in brief: as §2
[21] = Elimination half life in Sprague-Dawley rat at 10 mg/kg, iv; assay type: ADME, organism-based; parameters: dose 10 mg/kg, route intravenous; settings: in vivo, read-out: beta t1/2 (converted); method in brief: as §2
[22] = tested on: Rattus norvegicus; assay: as §3; assay type: ADME, organism-based, Plasma; parameters: time infinity, dose 10 mg/kg, route oral; settings: in vivo; method in brief: as §2
[23] = tested on: Rattus norvegicus; assay: as §4; assay type: ADME, organism-based, Plasma; parameters: time infinity, dose 50 mg/kg, route oral; settings: in vivo; method in brief: as §2

Structure (SMILES)	MIC [1]	MIC [2]	MIC [3]	MIC [4]	MIC [5]	other results
O=C1O[C@@H](Cn2ccnn2)CN1c1ccc(N2CCN(Cc3cccnc3)CC2)c(F)c1	0.125 µg/mL (≈ 0.286 µM)	0.125 µg/mL (≈ 0.286 µM)	1 µg/mL (≈ 2.29 µM)	1 µg/mL (≈ 2.29 µM)	1 µg/mL (≈ 2.29 µM)	–
O=C1O[C@@H](Cn2ccnn2)CN1c1ccc(N2CCN(Cc3ccsc3)CC2)c(F)c1	0.06 µg/mL (≈ 0.136 µM)	0.06 µg/mL (≈ 0.136 µM)	1 µg/mL (≈ 2.26 µM)	0.5 µg/mL (≈ 1.13 µM)	1 µg/mL (≈ 2.26 µM)	–
O=Cc1ccc(CN2CCN(c3ccc(N4C[C@H](Cn5ccnn5)OC4=O)cc3F)CC2)cc1	0.008 µg/mL (≈ 0.0172 µM)	1 µg/mL (≈ 2.15 µM)	0.25 µg/mL (≈ 0.538 µM)	1 µg/mL (≈ 2.15 µM)	2 µg/mL (≈ 4.31 µM)	–
O=C1O[C@@H](Cn2ccnn2)CN1c1ccc(N2CCN(Cc3cccc([N+](=O)[O-])c3)CC2)c(F)c1	0.03 µg/mL (≈ 0.0623 µM)	0.06 µg/mL (≈ 0.125 µM)	0.5 µg/mL (≈ 1.04 µM)	0.5 µg/mL (≈ 1.04 µM)	0.5 µg/mL (≈ 1.04 µM)	ED50 [6]: 7.87 mg/kg; ED50 [7]: 11.2 mg/kg; Cmax [8]: 3240 ng/mL; Cmax [9]: 10800 ng/mL; Tmax [10]: 1.4 h; Tmax [11]: 2.3 h; half-life [12]: 2.36 h; half-life [13]: 5.34 h; AUC(0-inf) [14]: 16100 ng·h/mL; AUC(0-inf) [15]: 74500 ng·h/mL; AUC(0-inf) [16]: 26200 ng·h/mL; CL/F [17]: 11.7 mL/min/kg; CL/F [18]: 11.3 mL/min/kg; clearance [19]: 6.98 mL/min/kg; bioavailability [20]: 61.5%; half-life [21]: 2.95 h
O=C1O[C@@H](Cn2ccnn2)CN1c1ccc(N2CCN(Cc3ccc(Br)s3)CC2)c(F)c1	0.06 µg/mL (≈ 0.115 µM)	0.06 µg/mL (≈ 0.115 µM)	0.5 µg/mL (≈ 0.959 µM)	0.5 µg/mL (≈ 0.959 µM)	1 µg/mL (≈ 1.92 µM)	–
O=C1O[C@@H](Cn2ccnn2)CN1c1ccc(N2CCN(Cc3ccco3)CC2)c(F)c1	0.06 µg/mL (≈ 0.141 µM)	0.06 µg/mL (≈ 0.141 µM)	0.5 µg/mL (≈ 1.17 µM)	0.5 µg/mL (≈ 1.17 µM)	0.5 µg/mL (≈ 1.17 µM)	ED50 [6]: 12.3 mg/kg; ED50 [7]: 12 mg/kg
O=C1O[C@@H](Cn2ccnn2)CN1c1ccc(N2CCN(Cc3ccc([N+](=O)[O-])o3)CC2)c(F)c1	0.06 µg/mL (≈ 0.127 µM)	0.06 µg/mL (≈ 0.127 µM)	0.06 µg/mL (≈ 0.127 µM)	0.03 µg/mL (≈ 0.0636 µM)	0.25 µg/mL (≈ 0.53 µM)	Cmax [8]: 5440 ng/mL; Cmax [9]: 16900 ng/mL; Tmax [10]: 0.25 h; Tmax [11]: 0.5 h; half-life [12]: 1.51 h; half-life [13]: 1.66 h; AUC [22]: 19400 ng·h/mL; AUC [23]: 139000 ng·h/mL; AUC(0-inf) [16]: 18900 ng·h/mL; clearance [19]: 16.2 mL/min/kg; bioavailability [20]: 103%; half-life [21]: 1.18 h
O=C1O[C@@H](Cn2ccnn2)CN1c1ccc(N2CCN(Cc3ccncc3)CC2)c(F)c1	0.5 µg/mL (≈ 1.14 µM)	0.5 µg/mL (≈ 1.14 µM)	1 µg/mL (≈ 2.29 µM)	1 µg/mL (≈ 2.29 µM)	2 µg/mL (≈ 4.57 µM)	–
O=C1O[C@@H](Cn2ccnn2)CN1c1ccc(N2CCN(Cc3ccccn3)CC2)c(F)c1	0.125 µg/mL (≈ 0.286 µM)	0.125 µg/mL (≈ 0.286 µM)	0.5 µg/mL (≈ 1.14 µM)	0.5 µg/mL (≈ 1.14 µM)	0.5 µg/mL (≈ 1.14 µM)	–
O=Cc1cccc(CN2CCN(c3ccc(N4C[C@H](Cn5ccnn5)OC4=O)cc3F)CC2)c1	0.25 µg/mL (≈ 0.538 µM)	0.5 µg/mL (≈ 1.08 µM)	0.125 µg/mL (≈ 0.269 µM)	1 µg/mL (≈ 2.15 µM)	1 µg/mL (≈ 2.15 µM)	–
Cc1ccsc1CN1CCN(c2ccc(N3C[C@H](Cn4ccnn4)OC3=O)cc2F)CC1	1 µg/mL (≈ 2.19 µM)	1 µg/mL (≈ 2.19 µM)	4 µg/mL (≈ 8.76 µM)	4 µg/mL (≈ 8.76 µM)	4 µg/mL (≈ 8.76 µM)	–
